Experimental data as given in ChEMBL document CHEMBL5550111, “Design, synthesis and biological evaluation of aryloxy thiophosphoramidate triesters of anticancer nucleoside analogues” (Bioorg Med Chem, 2024).

Columns and labels:
MDA-MB-231 [1] = experiment: Cytotoxicity against human MDA-MB-231 cells assessed as maximum inhibition of cell viability upto 198 uM incubated for 72 hrs by MTS assay relative to control; type: functional; conditions: up to 198 µM
Procedure, shortened: (§1)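 Cells seeded at 0.5 to 100 × 10^3 per well the day before drug addition, then exposed to compound for 72 h. MTS added afterwards, with a further 4 h at 37 °C, and absorbance read. Tested in duplicate at 9 serial 3.16-fold dilutions, top concentration 198 μM. MI% is the maximum inhibition of viability across the tested range.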

CAKI-2 [2] = experiment: Cytotoxicity against human CAKI-2 cells assessed as maximum inhibition of cell viability upto 198 uM incubated for 72 hrs by MTS assay relative to control; type: functional; conditions: up to 198 µM; procedure, shortened: as §1
HT-29 [3] = experiment: Cytotoxicity against human HT-29 cells assessed as inhibition of cell viability incubated for 72 hrs by MTS assay; type: functional, cell-based; conditions: HT-29, 72 h
Procedure, shortened: (§2)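 Cells seeded at 0.5 to 100 × 10^3 per well the day before treatment, then exposed for 72 h to 9 serial concentrations (3.16-fold dilutions, top 198 μM), in duplicate. MTS added for a final 4 h at 37 °C and absorbance read. IC50 is the concentration giving 50% loss of viability. MI% is the maximum inhibition over the tested range.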

A498 [4] = experiment: Cytotoxicity against human A498 cells assessed as inhibition of cell viability incubated for 72 hrs by MTS assay; type: functional, cell-based; conditions: A498, 72 h; procedure, shortened: as §2
A498 [5] = experiment: Cytotoxicity against human A498 cells assessed as maximum inhibition of cell viability upto 198 uM incubated for 72 hrs by MTS assay relative to control; type: functional; conditions: up to 198 µM; procedure, shortened: as §1
RL [6] = experiment: Cytotoxicity against human RL cells assessed as inhibition of cell viability incubated for 72 hrs by MTS assay; type: functional, cell-based; procedure, shortened: as §2
MOLT-4 [7] = experiment: Cytotoxicity against human MOLT-4 cells assessed as inhibition of cell viability incubated for 72 hrs by MTS assay; type: functional, cell-based; conditions: MOLT-4, 72 h; procedure, shortened: as §2
[8] = Cytotoxicity against human T24/83 cells assessed as maximum inhibition of cell viability upto 198 uM incubated for 72 hrs by MTS assay relative to control; type: functional; conditions: up to 198 µM; procedure, shortened: as §1
5637 [9] = experiment: Cytotoxicity against human 5637 cells assessed as maximum inhibition of cell viability upto 198 uM incubated for 72 hrs by MTS assay relative to control; type: functional; conditions: up to 198 µM; procedure, shortened: as §1
[10] = Cytotoxicity against human T24/83 cells assessed as inhibition of cell viability incubated for 72 hrs by MTS assay; type: functional, cell-based; conditions: T24/83, 72 h; procedure, shortened: as §2
K562 [11] = experiment: Cytotoxicity against human K562 cells assessed as maximum inhibition of cell viability upto 198 uM incubated for 72 hrs by MTS assay relative to control; type: functional; conditions: up to 198 µM; procedure, shortened: as §1
CAKI-2 [12] = experiment: Cytotoxicity against human CAKI-2 cells assessed as inhibition of cell viability incubated for 72 hrs by MTS assay; type: functional, cell-based; conditions: CAKI-2, 72 h; procedure, shortened: as §2
COLO 205 [13] = experiment: Cytotoxicity against human COLO 205 cells assessed as inhibition of cell viability incubated for 72 hrs by MTS assay; type: functional, cell-based; conditions: COLO 205, 72 h; procedure, shortened: as §2
MIA PaCa-2 [14] = experiment: Cytotoxicity against human MIA PaCa-2 cells assessed as maximum inhibition of cell viability upto 198 uM incubated for 72 hrs by MTS assay relative to control; type: functional; conditions: up to 198 µM; procedure, shortened: as §1
COLO 205 [15] = experiment: Cytotoxicity against human COLO 205 cells assessed as maximum inhibition of cell viability upto 198 uM incubated for 72 hrs by MTS assay relative to control; type: functional; conditions: up to 198 µM; procedure, shortened: as §1
K562 [16] = experiment: Cytotoxicity against human K562 cells assessed as inhibition of cell viability incubated for 72 hrs by MTS assay; type: functional, cell-based; conditions: K562, 72 h; procedure, shortened: as §2
RL [17] = experiment: Cytotoxicity against human RL cells assessed as maximum inhibition of cell viability upto 198 uM incubated for 72 hrs by MTS assay relative to control; type: functional; conditions: up to 198 µM; procedure, shortened: as §1
MDA-MB-231 [18] = experiment: Cytotoxicity against human MDA-MB-231 cells assessed as inhibition of cell viability incubated for 72 hrs by MTS assay; type: functional, cell-based; conditions: MDA-MB-231, 72 h; procedure, shortened: as §2
[19] = Cytotoxicity against human ACHN-luc2 cells assessed as inhibition of cell viability incubated for 72 hrs by MTS assay; type: functional, cell-based; conditions: ACHN-luc2, 72 h; procedure, shortened: as §2
HT-29 [20] = experiment: Cytotoxicity against human HT-29 cells assessed as maximum inhibition of cell viability upto 198 uM incubated for 72 hrs by MTS assay relative to control; type: functional; conditions: up to 198 µM; procedure, shortened: as §1
MOLT-4 [21] = experiment: Cytotoxicity against human MOLT-4 cells assessed as maximum inhibition of cell viability upto 198 uM incubated for 72 hrs by MTS assay relative to control; type: functional; conditions: up to 198 µM; procedure, shortened: as §1
PC-3 [22] = experiment: Cytotoxicity against human PC-3 cells assessed as inhibition of cell viability incubated for 72 hrs by MTS assay; type: functional, cell-based; conditions: PC-3, 72 h; procedure, shortened: as §2
MCF7 [23] = experiment: Cytotoxicity against human MCF7 cells assessed as maximum inhibition of cell viability upto 198 uM incubated for 72 hrs by MTS assay relative to control; type: functional; conditions: up to 198 µM; procedure, shortened: as §1
KG-1 [24] = experiment: Cytotoxicity against human KG-1 cells assessed as inhibition of cell viability incubated for 72 hrs by MTS assay; type: functional, cell-based; conditions: KG-1, 72 h; procedure, shortened: as §2
HL-60 [25] = experiment: Cytotoxicity against human HL-60 cells assessed as maximum inhibition of cell viability upto 198 uM incubated for 72 hrs by MTS assay relative to control; type: functional; conditions: up to 198 µM; procedure, shortened: as §1
HepG2 [26] = experiment: Cytotoxicity against human HepG2 cells assessed as inhibition of cell viability incubated for 72 hrs by MTS assay; type: functional, cell-based; conditions: HepG2, 72 h; procedure, shortened: as §2
5637 [27] = experiment: Cytotoxicity against human 5637 cells assessed as inhibition of cell viability incubated for 72 hrs by MTS assay; type: functional, cell-based; conditions: Homo sapiens, 5637, 72 h; procedure, shortened: as §2
HepG2 [28] = experiment: Cytotoxicity against human HepG2 cells assessed as maximum inhibition of cell viability upto 198 uM incubated for 72 hrs by MTS assay relative to control; type: functional; conditions: up to 198 µM; procedure, shortened: as §1
PC-3 [29] = experiment: Cytotoxicity against human PC-3 cells assessed as maximum inhibition of cell viability upto 198 uM incubated for 72 hrs by MTS assay relative to control; type: functional; conditions: up to 198 µM; procedure, shortened: as §1
[30] = Cytotoxicity against human ACHN-luc2 cells assessed as maximum inhibition of cell viability upto 198 uM incubated for 72 hrs by MTS assay relative to control; type: functional; conditions: up to 198 µM; procedure, shortened: as §1
KG-1 [31] = experiment: Cytotoxicity against human KG-1 cells assessed as maximum inhibition of cell viability upto 198 uM incubated for 72 hrs by MTS assay relative to control; type: functional; conditions: up to 198 µM; procedure, shortened: as §1
MIA PaCa-2 [32] = experiment: Cytotoxicity against human MIA PaCa-2 cells assessed as inhibition of cell viability incubated for 72 hrs by MTS assay; type: functional, cell-based; conditions: MIA PaCa-2, 72 h; procedure, shortened: as §2
HL-60 [33] = experiment: Cytotoxicity against human HL-60 cells assessed as inhibition of cell viability incubated for 72 hrs by MTS assay; type: functional, cell-based; conditions: HL-60, 72 h; procedure, shortened: as §2
MCF7 [34] = experiment: Cytotoxicity against human MCF7 cells assessed as inhibition of cell viability incubated for 72 hrs by MTS assay; type: functional, cell-based; conditions: MCF7, 72 h

Compound `C[C@H](NP(=S)(OC[C@@H]1C[C@@H](O)[C@H](n2cnc3c(N)ncnc32)O1)Oc1ccccc1)C(=O)OCc1ccccc1` (some centres undefined) has an Imax (MDA-MB-231 [1]) of 96%, an Imax (CAKI-2 [2]) of 78% and an IC50 (HT-29 [3]) of 57.9 µM. The IC50 (A498 [4]) was 44.5 µM, the Imax (A498 [5]) was 95% and the IC50 (RL [6]) was 95.6 µM. The IC50 (MOLT-4 [7]) was 9.19 µM, the Imax [8] was 100% and the Imax 5637 [9] was 100%. The IC50 [10] was 42.6 µM, the Imax (K562 [11]) was 96% and the IC50 (CAKI-2 [12]) was 76 µM. For the same compound, the IC50 (COLO 205 [13]) was 41.8 µM, the Imax (MIA PaCa-2 [14]) was 100% and the Imax (COLO 205 [15]) was 99%. For the same compound, the IC50 (K562 [16]) was 64.5 µM, the Imax (RL [17]) was 113% and the IC50 (MDA-MB-231 [18]) was 50.6 µM. The IC50 [19] was 33.9 µM, the Imax (HT-29 [20]) was 100% and the Imax (MOLT-4 [21]) was 99%. For the same compound, the IC50 (PC-3 [22]) was 62.8 µM, the Imax (MCF7 [23]) was 100% and the IC50 (KG-1 [24]) was 60 µM. For the same compound, the Imax (HL-60 [25]) was 99%, the IC50 (HepG2 [26]) was 25.3 µM and the IC50 5637 [27] was 82.6 µM. For the same compound, the Imax (HepG2 [28]) was 100%, the Imax (PC-3 [29]) was 97% and the Imax [30] was 97%. The Imax (KG-1 [31]) was 98%, the IC50 (MIA PaCa-2 [32]) was 12.6 µM and the IC50 (HL-60 [33]) was 73.7 µM. For the same compound, the IC50 (MCF7 [34]) was 40.4 µM.
